Screening results (PubChem BioAssay)
CSN inh: inhibitors of human CSN-mediated cullin deneddylation. AID 651999. Q92905. inhibition, % at 12.5 µM. Purified CSN, SCF-Nedd8-OG deneddylation, fluorescence polarization. 0.38% of 360,000 active;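 active means pattern-corrected inhibition above about 35%, with an unprinted fluorescence ratio check between 0.5 and 1.5, limit read from the data, passing the limit was not always enough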;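 further: 0% = enzyme with substrate and 100% = substrate without enzyme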
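Assay system: purified human Csn5 enzyme expressed in HEK293T cells; measure: % inhibition; also added: SCFSkp2-Nedd8OG substrate at 10 nM final; technique: fluorescence polarization; times: reaction 90 min, room temperature; medium: Tris buffer pH 7.5, NaCl, DTT, Tween-20, trehalose, ovalbumin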
HNF4A DNA FP: change in binding of human HNF4 alpha to DNA | P41235 | HNF4a-FITC DNA binding, fluorescence polarization, 1 h | activity change, % at 10 µM | 0.3% of 360,000 active | AID 1224865; in the data active means activity change above about 30%, passing the limit was not always enough
SENP1 inh: inhibitors of human SENP1 SUMO protease catalytic domain | 0.21% of 360,000 active | inhibition, % at 10 µM | recombinant SENP1 catalytic domain, CyPet-SUMO1-YPet FRET cleavage | Q9P0U3;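 active means inhibition at least 30% at 10 µM, raw YFP signal under a set limit, fluorescence ratio 0.5 to 1.5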;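 further: 0% = enzyme with DMSO and 100% = no enzyme wells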
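Assay system – human recombinant His6-tagged SENP1 catalytic domain enzyme · Input – SENP1 enzyme, 20 pM final · Buffer or medium – Tris pH 8 buffer plus EDTA, NaCl, BME, BSA, NP40, catalase · Schedule – 50 min reaction at room temperature · Technique – FRET read of cyan and yellow fluorescence · Control set – no-enzyme wells low, DMSO-plus-enzyme wells high control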
Rpn11 inh: blocks the human proteasome subunit Rpn11 | O00487 | human 26S proteasome, Ub4-pepOG fluorescence polarization; 20S core pre-blocked with epoxomicin | inhibition, % at 20 µM | 0.59% of 360,000 active;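 active means inhibition at 20 µM, scaled to each plate's controls, above about 33%, limit read from the data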
TPT1 inh: C. albicans TPT1 enzyme inhibition | recombinant caTPT1, FP RNA substrate dephosphorylation | inhibition, % at 5 µM | 0.81% of 300,000 active | AID 1962;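 active means inhibition above the mean of all tested compounds plus 3 SD, set per screening campaign, cut at about 24% in these data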;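 further: plate controls were DMSO alone for no effect and ferristatin control at 100 nM for full effect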
TPT1 inh confirm: confirmation of Candida albicans TPT1 inhibitors; shares compounds with TPT1 inh; recombinant caTPT1, fluorescence polarization, RNase T1 coupled; inhibition, % at 5 µM; 74% of 2,400 active; AID 2149;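 active means inhibition above the primary screen limit, the mean inhibition of all tested compounds plus 3 SD, cut at about 25% in these data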
RNase T1 counter: counter-screen for TPT1 inhibitors: inhibitors of Aspergillus oryzae RNase T1; shares compounds with TPT1 inh; RNase T1 cleavage, fluorescence polarization, 1536-well; inhibition, % at 5 µM; 83% of 2,400 active; AID 2153;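 active means inhibition above the solvent-only control well mean plus 3 SD, limit set per screening run, cut at about 23% in these data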;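 further: plate controls were DMSO wells with enzyme for no effect and wells without RNase T1 for full effect; inhibitors block cleavage so intact labeled substrate keeps polarization high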
Rpn11 inh conf: Rpn11 inhibition confirmation, single concentration; shares compounds with Rpn11 inh; 29% of 1,900 active; purified human 26S proteasome, Ub4-pepOG fluorescence polarization; proteasome pretreated with epoxomicin; inhibition, % at 20 µM; AID 602318
MMP-2 inh: blocks human MMP-2, flagging nonselective RPN11 hits; AID 602330; inhibition, % at 20 µM; shares compounds with Rpn11 inh; 4% of 1,900 active; recombinant MMP-2, FRET peptide cleavage fluorescence;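 further: human MMP-2 activated beforehand with APMA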
Target sequence (P08253 whole entry, looked up): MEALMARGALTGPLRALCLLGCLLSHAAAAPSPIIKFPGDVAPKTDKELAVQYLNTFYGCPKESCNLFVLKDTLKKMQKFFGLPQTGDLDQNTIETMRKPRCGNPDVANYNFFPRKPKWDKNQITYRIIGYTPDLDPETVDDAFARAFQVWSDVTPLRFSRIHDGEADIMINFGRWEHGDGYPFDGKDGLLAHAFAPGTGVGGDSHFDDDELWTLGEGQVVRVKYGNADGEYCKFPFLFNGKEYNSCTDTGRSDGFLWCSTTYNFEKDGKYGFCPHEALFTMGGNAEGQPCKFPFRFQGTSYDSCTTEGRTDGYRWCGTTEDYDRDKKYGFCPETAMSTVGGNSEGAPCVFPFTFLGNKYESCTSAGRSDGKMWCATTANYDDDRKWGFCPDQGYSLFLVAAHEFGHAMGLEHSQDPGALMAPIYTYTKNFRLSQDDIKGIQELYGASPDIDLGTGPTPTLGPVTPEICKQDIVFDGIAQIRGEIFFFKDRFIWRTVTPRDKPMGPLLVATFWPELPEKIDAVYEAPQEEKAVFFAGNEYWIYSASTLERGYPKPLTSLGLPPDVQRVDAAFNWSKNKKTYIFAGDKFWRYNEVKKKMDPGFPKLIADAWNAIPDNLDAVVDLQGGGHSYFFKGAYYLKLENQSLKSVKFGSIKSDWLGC
Thrombin inh: counter-screen for RPN11 inhibitors: inhibition of bovine thrombin; shares compounds with Rpn11 inh; bovine thrombin cleavage of Ub4-pepOG, fluorescence polarization; inhibition, % at 20 µM; 13% of 1,900 active; AID 602333;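 active means mean inhibition at least 40% at 20 µM, or signal 3 deviations below plate average, so some actives read negative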;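 further: plate controls were thrombin with DMSO for no effect and buffer wells lacking thrombin for full effect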
SENP1 inh conf: confirmation of human SENP1 SUMO protease inhibitors; 34% of 520 active; recombinant SENP1, CyPet-SUMO1-YPet FRET cleavage; shares compounds with SENP1 inh; inhibition, % at 10 µM; in the data active means inhibition mostly above about 35%, no sharp cut-off; inactive means mostly below about 32%;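 further: 0% = enzyme with DMSO and 100% = no enzyme control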
SENP1 kin conf: SENP1 (human) inhibition, kinetic confirmation; shares compounds with SENP1 inh; recombinant SENP1, CyPet-SUMO1-YPet FRET kinetic cleavage; inhibition, % at 10 µM; 26% of 520 active; in the data active means inhibition mostly above about 32%, no sharp cut-off; inactive means mostly below about 29%;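 further: 0% = DMSO with enzyme and 100% = no enzyme substrate only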
HNF4a DNA conf: change in binding of human HNF4 alpha to DNA, retest; shares compounds with HNF4A DNA FP; HNF4A-FITC DNA binding, fluorescence polarization, 1 h; activity change, % at 12.5 µM; 99% of 210 active; AID 1224897; call rule not given here
* marks the source's active call; other numbers are inactive results; . = no result shown; + = active, no number. Only some compounds are listed: those with a hit (about 1.6% of all), similar ones and a draw of the others. Unless noted, no stated cut-off is given here; in the data, active means inhibition above about 40%; inactive means the rest.

SMILES	CSN inh	HNF4A DNA FP	SENP1 inh	Rpn11 inh	TPT1 inh	Rpn11 inh conf	MMP-2 inh	Thrombin inh	others
CC(C)c1ccc2nc3sc(C(=O)N4CCc5ccccc5C4)c(N)c3cc2c1	4	21	61*	.	17	.	.	.	SENP1 inh conf=81*;SENP1 kin conf=51*
O=C(N/N=C/c1cccnc1)c1ccc(NC(=O)c2cccc(Cl)c2)cc1	108*	108*	-4	64*	-1	44*	-8	-15	HNF4a DNA conf=152*
Cc1ccc(NC(=O)c2ccc(-c3nn(C)c(=O)c4ccccc34)cc2)cc1	-5	-3	0	18	-3	.	.	.
O=C(O)CCCN1C(=O)/C(=C\c2ccc(-c3nc4ccccc4s3)o2)SC1=S	117	26	-49	159*	30*	70*	29	-47	TPT1 inh confirm=48*;RNase T1 counter=75*
NC(=O)NC(=O)COC(=O)/C=C/c1cccs1	4	-6	1	-45	0	.	.	.
C=CCn1c(NS(=O)(=O)c2ccccc2)c(S(=O)(=O)c2ccc(C)cc2)c2nc3ccccc3nc21	1	5	-135	1	3	.	.	.
CC(C)C(=O)Nc1nnc(COc2ccc(Cl)cc2)s1	-1	-4	46*	-1	0	.	.	.	SENP1 inh conf=-7;SENP1 kin conf=-7
CC1Nc2ccc(C(=O)NC3CCCCC3)cc2NC1=O (centres undefined)	57*	61*	41*	.	34*	.	.	.	TPT1 inh confirm=39*;RNase T1 counter=48*;SENP1 inh conf=17;SENP1 kin conf=16;HNF4a DNA conf=49*
Cc1ccccc1C(=O)/C=C1/SCC(=O)N1C	46*	38*	8	71*	27*	49*	0	35	TPT1 inh confirm=24;RNase T1 counter=28*;HNF4a DNA conf=59*
CC(C)C[C@H]1CN(CCCC[C@H]2CNC(=O)C(=O)N2CCc2ccccc2)C(=O)C(=O)N1CCC1CCCCC1	1	-2	1	.	.	.	.	.
Cc1nnc2sc(-c3ccc(NC(=O)c4ccc(-c5ccc(Cl)cc5Cl)o4)cc3)nn12	32	103*	-36	+	1	19	-41	44*	HNF4a DNA conf=46*
COc1ccc(N/C=C/c2nc(SC)nnc2C)cc1	28	45*	-22	.	111*	.	.	.	TPT1 inh confirm=108*;RNase T1 counter=111*;HNF4a DNA conf=62*
CN1[C@@H]2CCC[C@H]1CC(NC(=O)c1nn(C)c3ccccc13)C2 (some centres undefined)	-1	0	-2	1	-4	.	.	.
O=C(CCN1C(=O)/C(=C/c2cccc(Br)c2)SC1=S)NNC(=O)c1cccnc1	0	2	3	0	1	.	.	.
O=[N+]([O-])c1ccc(/C=N/Nc2ccnc3cc(Cl)ccc23)o1	10	14	-24	50*	68*	39	-15	16	TPT1 inh confirm=62*;RNase T1 counter=78*
OCC[C@@H]1C[C@@H](O)[C@H](O)[C@@]2(Cc3ccccc3O2)O1	-1	0	1	3	-4	.	.	.
O=C(NN1C(=O)/C(=C/C=C/c2ccco2)SC1=S)c1ccccc1O	74	-22	-14	177*	71*	100*	58*	60*	TPT1 inh confirm=49*;RNase T1 counter=50*
CSc1nnc(C)c(/C=C/Nc2ccc(Cl)cc2)n1	-1	59*	-20	.	154*	.	.	.	TPT1 inh confirm=121*;RNase T1 counter=117*;HNF4a DNA conf=55*
Cc1ccc2c(c1)C(c1ccc(N3CCOCC3)cc1)=NNC(c1cccs1)=N2	-1	4	21	29	-3	.	.	.
Cc1ccc2[nH]c(O)c(N=Nc3ccccc3[N+](=O)[O-])c2c1	-2	-6	2	-3	.	.	.	.
CCCN(C(=O)c1cc(-c2ccco2)nc2ccccc12)c1c(N)n(Cc2ccccc2)c(=O)[nH]c1=O	11	-9	-6	-14	-1	.	.	.
O=C1[C@@H](Oc2ccccc2)[C@@H](c2cccnc2)N1c1ccccc1	-8	2	0	-1	.	.	.	.
N#Cc1ccc(-c2cccnc2)nc1SCC(=O)c1ccccc1	30	46*	-35	.	67*	.	.	.	TPT1 inh confirm=66*;RNase T1 counter=74*;HNF4a DNA conf=49*
CCc1ccc(/C=C/c2c[nH]c3ccccc23)[n+](CC)c1	1	17	-27	50*	31*	27	-23	43*	TPT1 inh confirm=29*;RNase T1 counter=38*
Cc1ccc(S(=O)(=O)N2CCOCC2)cc1C(=O)OCC(=O)NC1CCCCC1	2	-7	-1	-2	.	.	.	.
SMILES	CSN inh	HNF4A DNA FP	SENP1 inh	Rpn11 inh	TPT1 inh	Rpn11 inh conf	MMP-2 inh	Thrombin inh	others
COc1ccc(C(=O)NCC(c2ccccc2)c2ccccc2)cc1S(=O)(=O)N1CCOCC1	-4	-4	-4	-1	.	.	.	.
C=CCN1C(=O)/C(=C/c2ccc(O)cc2)S/C1=N/c1nccs1	44*	45*	-27	.	73*	.	.	.	TPT1 inh confirm=93*;RNase T1 counter=92*;HNF4a DNA conf=69*
CC(=O)Nc1ccc(S(=O)(=O)Nc2ccccc2N2CCOCC2)cc1	-5	-2	0	-7	.	.	.	.
CCN1C(=O)/C(=C2/Sc3ccccc3N2CC)S/C1=N\c1ncn[nH]1	136	22	-44	72*	36*	162*	-70	104*	TPT1 inh confirm=57*;RNase T1 counter=69*
COC(=O)c1c(SCC(=O)NC2CCCCC2)[nH]c2ccccc2c1=O	21	16	-29	91*	25*	9	-35	6	TPT1 inh confirm=19;RNase T1 counter=30*
COc1nc(N)c(S(=O)(=O)c2ccccc2)cc1C#N	12	16	-126	54*	30*	13	-39	-11	TPT1 inh confirm=30*;RNase T1 counter=41*
Cc1ccc(-n2nc3c(N4CCC(C(=O)N5CCC(C(N)=O)CC5)CC4)nnc(C)c3c2C)cc1	30	49*	30	.	35*	.	.	.	TPT1 inh confirm=40*;RNase T1 counter=48*;HNF4a DNA conf=48*
CC1=Nc2ccccc2/C1=C/c1nc(-c2ccc(C)s2)oc1O	32	55*	-32	.	166*	.	.	.	TPT1 inh confirm=179*;RNase T1 counter=170*;HNF4a DNA conf=74*
CCOC(=O)c1sc2nc3c(SCCC#N)cc(C(=O)c4cc(F)ccc4O)cn3c(=O)c2c1C	16	36	-29	45*	48*	25	5	16	TPT1 inh confirm=27*;RNase T1 counter=31*
